Laboratory results from ChEMBL document CHEMBL3232870, “Discovery of 3-(4-methanesulfonylphenoxy)-N-[1-(2-methoxy-ethoxymethyl)-1H-pyrazol-3-yl]-5-(3-methylpyridin-2-yl)-benzamide as a novel glucokinase activator (GKA) for the treatment of type 2 diabetes mellitus” (Bioorg Med Chem, 2014).

How the values were obtained:
[1] = Cmax in female Sprague-Dawley rat at 1000 mg/kg, po measured on day 1; assay type: ADME, organism-based; design: dose 1000 mg/kg, route oral; conditions: in vivo
Method in brief: (§1)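 Sprague–Dawley rats, 5 weeks old at arrival, both sexes. Given the compound by oral gavage once daily for 14 days at 0, 250, 500 or 1000 mg/kg/day, with 0.5% methylcellulose as vehicle. Toxicokinetic parameters were determined on Day 1 and Day 14.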

Cytochrome P450 2C9 = Cytochrome P450 2C9 (Homo sapiens, UniProt P11712); assay: Inhibition of CYP2C9 in human liver microsomes; assay type: ADME
Method in brief: (§2)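 Pooled human liver microsomes at 0.25 mg/mL, each with a CYP-selective substrate and test compound up to 25 µM, preincubated at 37 °C. It is stopped on ice with ice-cold acetonitrile and centrifuged, and the supernatant is analysed by LC–MS/MS.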

Cytochrome P450 2B6 = target: T1, Cytochrome P450 2B6 (Homo sapiens, UniProt P20813); assay: Inhibition of CYP2B6 in human liver microsomes; assay type: ADME; method in brief: as §2
T1 sequence (P20813 whole entry): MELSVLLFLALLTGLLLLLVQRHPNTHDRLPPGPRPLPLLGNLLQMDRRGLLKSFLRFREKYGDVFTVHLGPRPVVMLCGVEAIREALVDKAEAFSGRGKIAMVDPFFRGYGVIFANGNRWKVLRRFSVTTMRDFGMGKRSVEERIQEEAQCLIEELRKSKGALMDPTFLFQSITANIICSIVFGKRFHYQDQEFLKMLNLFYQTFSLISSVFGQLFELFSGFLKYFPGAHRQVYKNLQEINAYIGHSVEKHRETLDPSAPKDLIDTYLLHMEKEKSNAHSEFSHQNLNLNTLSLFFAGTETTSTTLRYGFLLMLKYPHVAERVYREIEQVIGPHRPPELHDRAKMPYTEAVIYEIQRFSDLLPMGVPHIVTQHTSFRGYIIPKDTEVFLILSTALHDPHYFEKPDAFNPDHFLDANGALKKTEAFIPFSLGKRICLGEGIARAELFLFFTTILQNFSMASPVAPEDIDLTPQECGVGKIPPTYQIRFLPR

[2] = Cmax in male Sprague-Dawley rat at 500 mg/kg, po measured on day 1; assay type: ADME, organism-based; design: dose 500 mg/kg, route oral; conditions: in vivo; method in brief: as §1
[3] = Metabolic stability in human liver microsomes assessed as compound remaining after 1 hr relative to control; assay type: ADME; conditions: read-out: Stability
Method in brief: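 Liver microsomes from mouse, dog or human were incubated with compound for 1 h, and the percentage of compound remaining was determined.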

[4] = Tmax in female Sprague-Dawley rat at 250 mg/kg, po measured on day 1; assay type: ADME, organism-based; design: dose 250 mg/kg, route oral; conditions: in vivo
Method in brief: (§3)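 Sprague–Dawley rats of both sexes, 5 weeks old at arrival, received daily oral gavage at 0, 250, 500 or 1000 mg/kg/day for 14 days. Vehicle was 0.5% methylcellulose at 10 mL/kg. Toxicokinetics were taken on Day 1 and Day 14. Necropsy was by Day 15. Testis was fixed in modified Davidson's fixative, paraffin-sectioned and H&E-stained, with histopathology on control and high-dose groups only.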

Cytochrome P450 1A2 = target: T2, Cytochrome P450 1A2 (Homo sapiens, UniProt P05177); assay: Inhibition of CYP1A2 in human liver microsomes; assay type: ADME; method in brief: as §2
T2 sequence (P05177 whole entry): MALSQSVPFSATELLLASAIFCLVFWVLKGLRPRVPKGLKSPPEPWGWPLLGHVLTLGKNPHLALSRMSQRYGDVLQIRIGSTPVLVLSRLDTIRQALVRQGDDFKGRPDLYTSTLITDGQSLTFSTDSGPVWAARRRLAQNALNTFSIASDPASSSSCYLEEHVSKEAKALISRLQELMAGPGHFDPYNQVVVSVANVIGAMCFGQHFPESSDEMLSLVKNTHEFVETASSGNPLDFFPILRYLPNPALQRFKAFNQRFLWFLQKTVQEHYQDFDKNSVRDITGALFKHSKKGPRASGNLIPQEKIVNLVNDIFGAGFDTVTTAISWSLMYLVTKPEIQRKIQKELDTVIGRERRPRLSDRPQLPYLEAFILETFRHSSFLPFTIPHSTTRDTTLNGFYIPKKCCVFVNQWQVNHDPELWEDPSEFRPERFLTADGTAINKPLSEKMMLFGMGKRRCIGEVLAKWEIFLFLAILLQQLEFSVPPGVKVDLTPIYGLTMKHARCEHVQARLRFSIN

[5] = Tmax in male Sprague-Dawley rat at 1000 mg/kg, po measured on day 14; assay type: ADME, organism-based; design: dose 1000 mg/kg, route oral; conditions: in vivo; method in brief: as §3

Cytochrome P450 2C9, sequence (P11712 whole entry): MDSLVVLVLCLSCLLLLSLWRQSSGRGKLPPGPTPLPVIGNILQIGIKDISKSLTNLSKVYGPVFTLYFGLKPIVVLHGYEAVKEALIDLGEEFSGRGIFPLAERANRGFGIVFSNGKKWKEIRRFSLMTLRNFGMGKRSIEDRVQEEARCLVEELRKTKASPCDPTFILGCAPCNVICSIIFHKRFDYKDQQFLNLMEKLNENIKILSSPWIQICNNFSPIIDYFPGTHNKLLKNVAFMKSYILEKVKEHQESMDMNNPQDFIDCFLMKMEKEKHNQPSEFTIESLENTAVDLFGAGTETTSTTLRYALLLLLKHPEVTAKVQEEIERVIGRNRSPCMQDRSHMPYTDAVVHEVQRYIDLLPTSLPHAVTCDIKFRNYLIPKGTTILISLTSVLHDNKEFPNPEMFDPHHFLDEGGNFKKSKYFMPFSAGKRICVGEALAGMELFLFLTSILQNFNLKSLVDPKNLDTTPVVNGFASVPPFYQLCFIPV

Question: What does the source list for `COCCOCn1ccc(NC(=O)c2cc(Oc3ccc(S(C)(=O)=O)cc3)cc(-c3ncccc3C)c2)n1`?
Answer: Cmax [1]: 7590 ng/mL; IC50 (Cytochrome P450 2C9): 5.2 µM; inhibition (INH) (Cytochrome P450 2B6): Not Active; Cmax [2]: 4100 ng/mL; remaining at 1 h [3]: > 60%; Tmax [4]: 3.7 h; inhibition (INH) (Cytochrome P450 1A2): Not Active; Tmax [5]: 5 h
